Bioassay records as filed in PubChem.
Rows were chosen to be rich in hits. Some 1.6% of all compounds tested hit in one or more screens of this group.
MsrA inh – bovine MsrA inhibition. purified bovine MsrA, absorbance read-out. inhibition, % at 15.5 µM. 0.75% of 360,000 active;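 also: 0% = vehicle wells with enzyme and 100% = reference inhibitor wells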
MT1-MMP act inh – MT1-MMP (human) activation inhibition; GFP/RFP ratio change, % at 20 µM; AID 651647; P50281; 0.061% of 360,000 active; HT1080 RFP-PRO-GFP cells, GFP/RFP ratio fluorescence, overnight; percent of plate control window, DMSO zero;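 active = GFP/RFP ratio change of at least 30% with cell ATP level not reduced by more than half and red fluorescence within 50% of control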
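Assay system: RFP-PRO-GFP reporter HT1080 cells; read-out basis: GFP/RFP fluorescence ratio; benchmarks: DMSO wells and RFP-L50D-GFP cells; doses: 20 µM single dose, 1% DMSO; schedule: overnight cell settling, then overnight compound exposure, 37 °C, 5% CO2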
MsrA act – activators of bovine methionine sulfoxide reductase A; purified bovine MsrA, absorbance read-out; activation, % at 10.6 µM; 0.3% of 360,000 active; in the data active = activation above about 7.5%;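 also: 0% = vehicle and 100% = reference activator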
SKN-1 inh – blocks SKN-1 activity in C. elegans. C. elegans VP596 Pgst-4::GFP/RFP ratio, acrylamide-induced, 24 h. inhibition, % at 21.8 µM. 0.49% of 360,000 active. AID 624304;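 active = interference check ratio from 0.5 to 1.5 plus GFP to RFP signal ratio inhibition reaching or exceeding a fixed threshold, cut at about 30% in these data, passing the limit was not always enough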
p-CIP stab down – compounds decreasing mouse p/CIP protein stability; 0.01% of 290,000 active; F442A p/CIP-EGFP cells, EGFP fluorescence, 16 h; AID 1984; Q05BA5; decrease of EGFP signal, % at 10 µM;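 active = EGFP signal decrease of at least 30% at 10 µM or well 3 SD below plate mean, unless failing retest; inactive = the rest, including hits failing retest or dose response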
MsrA conf – confirmation of bovine MsrA inhibitors. shares compounds with MsrA inh. purified bovine MsrA, absorbance read-out. inhibition, % at 15.5 µM. 41% of 2,300 active;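 also: coupled to thioredoxin reductase with NADPH and selenocystamine and DMSO as substrate; 0% = vehicle only and 100% = full effect of reference inhibitor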
* marks the source's active call; other numbers are inactive results; x = no result shown. Rule as the data show it, unless noted: active = inhibition above about 4.5%; inactive = the rest.

SMILES	MsrA inh	MT1-MMP act inh	MsrA act	SKN-1 inh	p-CIP stab down	MsrA conf
COc1ccc(-n2ncc3c(N4CCC(C)CC4)ncnc32)cc1	-0.6	2.0	-5.9	-14.6	-3.0	x
CCOc1cc(/C=C2/N=C(c3ccc4c(c3)OCO4)OC2=O)ccc1OC(C)=O	0.9	-2.4	-2.7	3.1	x	x
O=C(C(=O)N1CCC(CNS(=O)(=O)c2ccccc2OC(F)(F)F)CC1)c1cccs1	0.1	x	x	x	x	x
O=C(Nc1ccccc1)N1CCN(c2nc3ccccc3s2)CC1	0.8	7.6	-0.7	14.1	5.1	x
Cc1[nH]c2ccccc2c1CC(=O)Nc1ccc(Nc2cccnc2)c(-c2ccc(C(C)(C)C)cc2)c1	2.9	x	x	x	x	x
O=C(C(=O)N1CCN(S(=O)(=O)c2ccccc2)CC1)c1cccc(C(F)(F)F)c1	0.7	x	x	x	x	x
O=C(NCc1ccccc1)[C@@H]1CCCN1C(=O)[C@H]1CCCN1C(=O)c1ccc(F)c(F)c1	0.0	x	x	x	x	x
CCCCOc1ccc(/C(O)=C2/C(=O)C(=O)N(CCN(C)C)C2c2ccc(O)c(OC)c2)cc1 (stereo not drawn)	8.1*	3.5	-2.3	-7.8	3.9	0.2
C=CCn1cnc2scc(-c3ccc(OC)cc3)c2c1=O	1.2	-1.2	-1.8	5.1	-8.1	x
CN(C)c1nc(C#N)nc(N2CCOCC2)n1	-0.3	-1.6	-4.6	-8.3	-15.3	x
O=C(N[C@H](Cc1ccccc1)C(=O)N1CCN(CC(=O)N2CCCC2)CC1)[C@H]1O[C@@H](n2ccc(=O)[nH]c2=O)[C@H](O)[C@@H]1O	-0.6	x	x	x	x	x
O=C(NCc1ccco1)/C(=C/C=C\c1ccccc1)NC(=O)c1ccc(Br)o1	5.0*	1.4	-6.0	4.2	-17.4	4.2
C(=N\N1CCOCC1)/c1cn(-c2ccccc2)nc1-c1ccccc1	7.0*	-3.1	-4.2	6.4	8.3	-0.2
CCN1C(=O)/C(=C\N(C(C)=O)c2ccccc2)OC1=S	6.7*	-1.8	-5.5	14.1	-15.0	5.0*
O=c1oc2ccccc2c(NC(c2ccccc2)c2ccccc2)c1[N+](=O)[O-]	62.1*	1.6	-14.2	1.6	2.4	55.5*
N/C(=N\N=C\c1ccc(O)c(O)c1)c1nonc1N	3.9	2.9	-2.5	7.2	-9.0	x
CN(C(=O)c1cccc(NC(=O)Cc2ccc(NC(=O)C3CCN(C(=O)CCc4ccccc4)CC3)cc2)c1)C1CCCC1	-0.7	x	x	x	x	x
CCOc1cc(/C=N/NC(=O)c2cccs2)ccc1OC(=O)N1CCOCC1	4.8*	4.9	-5.0	6.4	-11.1	2.5
CCOC(=O)N[C@H](C(=O)N1CCC[C@H]1C(=O)NCCc1ccccc1Cl)C1CCCCC1	-0.7	x	x	x	x	x
CCOC(=O)N(C)C[C@H]1OCc2cnnn2CCCC(=O)N([C@H](C)CO)C[C@@H]1C	0.6	x	x	x	x	x
O=[N+]([O-])c1ccc(N=Nc2ncc[nH]2)cc1	1.5	-17.4	-7.0	8.7	-39.3	x
C/C(=N\N=c1/sc2ccccc2n1C)c1ccc(N2CCOCC2)cc1	-0.3	-2.5	-2.4	1.9	-9.0	x
CN(C)c1ccc(C(=O)Nc2ccc(S(=O)(=O)NC3=NCCCCC3)cc2)cc1	5.1*	4.8	-5.8	1.6	-7.9	2.4
N#Cc1c(-n2cccc2/C=N/O)sc2c1CCCC2	16.2*	-5.8	-1.8	3.8	0.0	13.6*
COc1ccccc1/C=C/C=N/NC(=O)c1ccc(=O)n(C)c1	8.1*	2.5	-11.6	-3.2	-1.2	6.9*
SMILES	MsrA inh	MT1-MMP act inh	MsrA act	SKN-1 inh	p-CIP stab down	MsrA conf
O=C(N[C@H](C(=O)N1CCC[C@H]1C(=O)NCCc1ccccc1Cl)c1ccccc1)c1ccco1	2.9	x	x	x	x	x
CCOC(=O)CC(=O)CSc1nc2c(sc(=S)n2-c2ccccc2)c(=O)[nH]1	6.0*	0.7	-4.9	4.4	-21.1	2.5
CC(C)[C@H](NC(=O)c1ccc(Cl)c(Cl)c1)C(=O)N1CCC[C@H]1C(=O)NCCc1ccccc1Cl	-0.2	x	x	x	x	x
Cc1cc(O)cc(=O)n1-c1cccc(C(F)(F)F)c1	0.7	x	x	x	x	x
Cc1noc(C)c1NC(=O)N(C)C[C@H]1Oc2ccc(NC(=O)NC(C)C)cc2C(=O)N([C@H](C)CO)C[C@H]1C	0.7	-0.5	-13.3	11.4	x	x
O=Cc1cnc(N2CCCCC2)s1	5.0*	3.5	-5.5	-8.6	-1.4	6.9*
COC(=O)Cn1c2ccccc2c2nc3ccccc3nc21	6.7*	-0.8	-4.0	3.9	-12.7	5.3*
O=C(N/N=C/c1c[nH]c2ccccc12)c1cccc(O)c1	4.3	0.6	-2.6	-1.5	-9.2	x
CC(=O)Nc1csc2ccccc12	-1.1	-6.9	-2.1	1.3	-12.9	x
N#CCCSc1nc(N2CCOCC2)c2c(c1C#N)CCCC2	18.2*	-0.7	0.1	2.2	-1.2	15.0*
COc1ccc(/C([O-])=C(/C(=S)Nc2ccc(C)c(C)c2)n2c[n+](C)c3ccccc32)cc1OC	4.8*	-0.3	-6.0	-6.4	0.7	2.4
CN(C)CCCN1C(=O)c2cccc3c([N+](=O)[O-])ccc(c23)C1=O	18.0*	-83.8	-7.0	-12.0	-39.0	10.3*
Cc1cc(/N=C/C=C2\N(C)c3ccccc3C2(C)C)n(CCC#N)n1	5.4*	9.4	-2.8	4.1	-7.0	2.9
Nc1ccccc1Nc1ccc([N+](=O)[O-])cc1[N+](=O)[O-]	16.5*	2.9	-4.1	6.9	-11.1	9.4*
CCCn1cnc2scc(-c3ccc(C)c(C)c3)c2c1=O	8.6*	-4.8	-3.9	16.2	-5.8	6.5*
COCCCNc1nc2nonc2nc1N1CCN2CCCC2C1 (stereo not drawn)	4.8*	-1.6	-6.2	-4.6	3.1	3.4
CC(C)C[C@@H]1COc2cccc(N3CCCC3)c2S(=O)(=O)N1	3.4	x	x	x	x	x
CC(=O)O[C@H]1CC[C@]2(C)C3CC[C@]4(C)[C@@H]([C@H](C)/C=C/[C@H](C)C(C)C)CC[C@H]4[C@@]34C=C[C@]2(C1)N(C(=O)c1ccccc1)O4 (stereo partly drawn)	-0.5	x	x	x	x	x
CCOC(=O)C1CCN(CC(=O)c2ccc(O)c(C)c2O)CC1	4.7*	-2.9	-8.6	22.9	10.2	3.5
COc1cc(/C=C/C(=O)c2c(O)ccc3c(C)cc(=O)oc23)ccc1O	6.9*	4.2	-7.8	-17.4	2.0	6.1*
CCOC(=O)/C(=C\C=C\c1ccccc1)NC(=O)c1ccccc1	6.8*	6.3	-12.6	6.9	-9.5	6.1*
Cc1ccc(S(=O)(=O)NC(CCCNC(=O)OCc2ccccc2)C(=O)O)cc1 (stereo not drawn)	0.2	x	x	x	x	x
O=C(N/N=C\c1cn(-c2ccccc2)nc1-c1ccccc1)c1ccc(Br)o1	6.4*	-5.5	-10.9	-16.5	-8.2	2.5
O=C(c1ccccc1)c1c[nH]c2cc3c(cc2c1=O)OCO3	x	x	x	x	4.2	x
COc1cccc(CN2CCN(Cc3ccco3)CC2)c1	-1.6	-0.5	-1.7	16.3	-13.7	x
COc1cccc(CNC(=O)[C@H]2CCCN2C(=O)[C@H]2CCCN2C(=O)c2cccs2)c1	-0.1	x	x	x	x	x
O=C(O)c1cccc(N/N=C/c2cn(-c3ccccc3)nc2-c2cccs2)c1	13.1*	0.0	-3.0	4.3	0.3	7.3*
Cc1cc(/C=C(/C#N)C(=O)O)c(C)n1-c1cccc2ccccc12	5.7*	5.2	-2.7	8.5	0.1	4.9*
COC(=O)N1C[C@H](OCc2ccccc2)[C@H]2C[C@@H]1c1ccccc1O2	0.7	x	x	x	x	x
